Results published in ChEMBL document CHEMBL3400140, “Design, synthesis, and structure-activity relationships of 1-ethylpyrazole-3-carboxamide compounds as novel hypoxia-inducible factor (HIF)-1 inhibitors” (Bioorg Med Chem, 2015).
Activity calls are given as the source filed them. The calls are words filed in the database; no cut-off is given here.

Legend:
[1] = molecular target: T1, Hypoxia inducible factors; HIF-1-alpha, HIF-2-alpha (Homo sapiens, UniProt Q16665+Q99814); experiment: Inhibition of HIF1 in human HT1080 cells transfected with 5xHRE/pGL3/VEGF/E1b reporter plasmid pre-incubated for 1 hr followed by incubation under hypoxia conditions for 24 hrs by HRE-driven luciferase reporter gene assay; type: cell-based; settings: for IC50: ht-1080
[2] = Inhibition of cell proliferation of human HT1080 cells after 72 hrs by WST-8 dye based cell counting assay; type: functional; settings: HT-1080, 72 h
Outline: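 HT1080 cells seeded at 1.0 × 10³/well and kept under hypoxia (1% O₂); growth read 72 h after compound addition with WST-8 reagent, absorbance at 450 nm.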

[3] = molecular target: T1, Hypoxia inducible factors; HIF-1-alpha, HIF-2-alpha; experiment: Inhibition of HIF1-mediated carbonic anhydrase 9 gene expression in human HT1080 cells at 100 uM after 16 hrs by real time PCR method; type: cell-based; settings: HT-1080
Outline: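 HT1080 cells exposed to compounds at 100 µM for 16 h; CAIX mRNA measured by quantitative PCR normalized to 18S rRNA, expressed relative to the normoxic value.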

HT-1080 [4] = experiment: Inhibition of cell migration of scratched human HT1080 cells monolayers at 100 uM after 48 hrs by phase contrast microscopy based wound-healing assay; type: functional
[5] = molecular target: T1, Hypoxia inducible factors; HIF-1-alpha, HIF-2-alpha; experiment: Inhibition of HIF1-mediated carbonic anhydrase 9 gene expression in human HT1080 cells at 1 to 100 uM after 4 hrs by real time PCR method; type: cell-based; settings: HT-1080
Outline: (§1)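 HT1080 cells treated 4 h with compound; mRNA of CAIX, HIF-1a and HIF-1b quantified by real-time PCR, normalized to 18S rRNA and expressed relative to DMSO-treated cells.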

HT-1080 [6] = experiment: Effect on HIF-1alpha gene expression in human HT1080 cells up to 100 uM after 4 hrs by real time PCR method; type: functional, cell-based; outline: as §1
HT-1080 [7] = experiment: Effect on HIF-1beta gene expression in human HT1080 cells up to 100 uM after 4 hrs by real time PCR method; type: functional, cell-based; outline: as §1

In the case of CCn1cc(NC(=O)c2cccc(Cn3nc(C)cc3C)c2)c(C(N)=O)n1, the IC50 [1] is reported as 72 µM and the IC50 [2] is reported as 50.2 µM.

With CCn1cc(NC(=O)c2ccc(Cc3c(C)noc3C)o2)c(C(N)=O)n1 the IC50 [1] was > 100 µM and the IC50 [2] was > 100 µM.

In the case of CCn1ncc(NC(=O)c2ccc(Cn3nc(C)cc3C)o2)c1C(N)=O, the IC50 [1] is reported as > 100 µM, the IC50 [2] is reported as > 100 µM and the inhibition [3] is reported as “inactive”.

For CCn1cc(NC(=O)c2ccc(Cn3nc(C)c(Cl)c3C)o2)c(C(N)=O)n1, the IC50 [1] was 8.7 µM, the IC50 [2] was 7.4 µM and the inhibition [3] was “Active”. For the same compound, the inhibition (HT-1080 [4]) was “Active”.

CCn1cc(NC(=O)c2ccc(Cn3nc(C)cc3C)o2)c(C(=O)NC)n1 gave an IC50 [1] of 19.4 µM and an IC50 [2] of 18.1 µM.

In the case of CCn1cc(NC(=O)c2ccc(Cn3nc(C)cc3C)o2)c(C(N)=O)n1, the inhibition ([1]; HT-1080) is reported as “Dose-dependent effect”, the IC50 [1] is reported as 19.1 µM and the IC50 [2] is reported as 15.1 µM. For the same compound, the inhibition [5] was “Dose-dependent effect”, the Activity (HT-1080 [6]) was “inactive” and the Activity (HT-1080 [7]) was “inactive”. The inhibition (HT-1080 [4]) was “Active”.

With CCn1cc(NC(=O)c2ccc(Cn3cccn3)o2)c(C(N)=O)n1 the IC50 [1] was 81.8 µM and the IC50 [2] was 75.1 µM.

In the case of CCn1cc(NC(=O)c2ccc(Cn3nc(C)cc3C)s2)c(C(N)=O)n1, the IC50 [1] is reported as > 100 µM and the IC50 [2] is reported as > 100 µM.

With CCn1cc(NC(=O)c2ccc(Cn3nc(C)cc3C)o2)c(C(=O)N(C)C)n1 the IC50 [1] was > 100 µM and the IC50 [2] was 75 µM.

For Cc1cc(C)n(Cc2ccc(C(=O)Nc3c[nH]nc3C(N)=O)o2)n1, the IC50 [1] was 71.6 µM and the IC50 [2] was 66.6 µM.

In the case of Cc1cc(C)n(Cc2ccc(C(=O)Nc3cnn4c3C(=O)NCC4)o2)n1, the IC50 [1] is reported as > 100 µM and the IC50 [2] is reported as > 100 µM.

In the case of CCn1cc(NC(=O)c2ccc(Cn3nc(C)c(Br)c3C)o2)c(C(N)=O)n1, the IC50 [1] is reported as 8.1 µM, the IC50 [2] is reported as 7 µM and the inhibition [3] is reported as “Active”. The inhibition (HT-1080 [4]) was “Active”.
